Laboratory results: ChEMBL document CHEMBL5576116, “Structural modification of the propyl linker of cjoc42 in combination with sulfonate ester and triazole replacements for enhanced gankyrin binding and anti-proliferative activity” (Bioorg Med Chem, 2024)
Calls of active or inactive are those of the source. The calls are words filed in the database; no cut-off is given here.

Legend:
HuH-6 [1] = assay: Antiproliferative activity against human HuH-6 cells incubated for 72 hrs by MTT assay; assay type: functional, cell-based; settings: HuH-6, 72 h
How it was run: (§1)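 Cells kept in DMEM with 10% FBS and 1% penicillin/streptomycin, seeded at 2.5 x 10^4 cells/well and left 24 h before drug. Exposed to increasing compound concentrations for 72 h at 37 °C, 5% CO2. MTT dye (5.4 mg/mL) added for 3 h at 37 °C, formazan dissolved in DMSO, A570 read. 6–8 replicates per treatment; IC50 from dose–response curves.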

[2] = Cytotoxicity against HEK293 cells; assay type: toxicity, cell-based; settings: human; how it was run: as §1
Huh-7 = assay: Antiproliferative activity against human HuH-7 cells incubated for 72 hrs by MTT assay; assay type: functional, cell-based; settings: Huh-7, 72 h; how it was run: as §1
Hep 3B2 = assay: Antiproliferative activity against human Hep3B cells incubated for 72 hrs by MTT assay; assay type: functional, cell-based
HepG2 = assay: Antiproliferative activity against human HepG2 cells incubated for 72 hrs by MTT assay; assay type: functional, cell-based; settings: HepG2, 72 h
[3] = biological target: T1, 26S proteasome non-ATPase regulatory subunit 10 (Homo sapiens) (UniProt O75832); assay: Binding affinity to gankyrin in human HuH-6 cells assessed as thermal stability incubated for 5 hrs by CETSA; assay type: cell-based
T1 sequence (whole entry): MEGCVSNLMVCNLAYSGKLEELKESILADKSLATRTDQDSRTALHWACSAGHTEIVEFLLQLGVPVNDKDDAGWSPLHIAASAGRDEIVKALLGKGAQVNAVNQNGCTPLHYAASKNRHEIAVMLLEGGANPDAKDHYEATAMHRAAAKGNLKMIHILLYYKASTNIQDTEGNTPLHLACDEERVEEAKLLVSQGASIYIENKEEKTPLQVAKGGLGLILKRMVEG
How it was run: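 HuH6 cells treated for 5 h with compound or vehicle, 0.25% DMSO final. Harvested cells split into six aliquots heated at 50, 53, 56, 59, 62 or 65 °C. Lysed in RIPA with protease/phosphatase inhibitors, 60 min on ice. 15 μg protein run on reducing SDS-PAGE, blotted to PVDF, probed for gankyrin with β-actin reference, ECL detection. Melt curve mean ± SD, n = 3.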

HuH-6 [4] = assay: Upregulation of Rb protein level in human HuH-6 cells at 0.82 to 3.3 uM incubated for 48 hrs by Western blotting analysis; assay type: functional, cell-based; settings: dose 0.82-3.3 µM
How it was run: (§2)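 HuH6 cells in 10 cm dishes exposed to varying compound concentrations or vehicle (0.25% DMSO final) for 48 h. Harvested in cold PBS, lysed in RIPA plus protease/phosphatase inhibitors for 60 min on ice. 15 μg protein on reducing SDS-PAGE, transferred to PVDF, immunoblotted for p53, Rb and gankyrin with cyclophilin as reference; ECL detection. Run in duplicate.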

HuH-6 [5] = assay: Upregulation of p53 protein level in human HuH-6 cells at 0.82 to 3.3 uM incubated for 48 hrs by Western blotting analysis; assay type: functional, cell-based; settings: dose 0.82-3.3 µM; how it was run: as §2
HuH-6 [6] = assay: Effect on gankyrin protein level in human HuH-6 cells at 0.82 to 3.3 uM incubated for 48 hrs by Western blotting analysis; assay type: functional, cell-based; settings: dose 0.82-3.3 µM; how it was run: as §2
HuH-6 [7] = assay: Induction of cell cycle arrest in human HuH-6 cells assessed as accumulation of cells at […] phase at 3.3 uM incubated for 72 hrs PI/RNAase staining based flow cytometry analysis; assay type: functional
How it was run: (§3)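 HuH6 cells treated 72 h with compound or vehicle (0.25% DMSO final), harvested in cold PBS, normalized, fixed in 70% ethanol at −20 °C overnight. Pellet stained with PI/RNase for 30 min at 37 °C, then analyzed by flow and imaging cytometry. Mean ± SD, n = 3; one-way ANOVA, P < 0.05 significant.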

HuH-6 [8] = assay: Induction of cell cycle arrest in human HuH-6 cells assessed as decrease in S phase cells at 3.3 uM incubated for 72 hrs PI/RNAase staining based flow cytometry analysis; assay type: functional; how it was run: as §3

Q: With `COC(=O)c1ccc(C(=O)NCCNC(=O)c2ccc(C(=O)OC)cc2)cc1` as the compound, how does the IC50 (HuH-6 [1]) read?
A: > 50 µM

Q: With `Cc1ccc(C(=O)NCCNC(=O)c2ccc(C)cc2)cc1` as the compound, how does the IC50 (HuH-6 [1]) read?
A: 30.2 µM

Q: With `COC(=O)c1ccc(C(=O)NCCCNC(=O)c2ccc(C)cc2)cc1` as the compound, how does the IC50 (HuH-6 [1]) read?
A: > 50 µM

Q: Which IC50 (HuH-6 [1]) does the source give for `Cc1ccc(NC(=O)CC(=O)Nc2ccc(C)cc2)cc1` here?
A: > 50 µM

Q: With `COc1ccc(CNC(=O)NS(=O)(=O)c2ccc(C)cc2)cc1` as the compound, how does the IC50 (HuH-6 [1]) read?
A: > 50 µM

Q: For `COC(=O)c1ccc(-n2cc(CCCCOS(=O)(=O)c3ccc(C)cc3)nn2)cc1`, which IC50 (HuH-6 [1]) is on record?
A: > 50 µM

Q: With `COC(=O)c1ccc(-n2cc(CNC(=O)c3ccc(C)cc3)nn2)cc1` as the compound, how does the IC50 (HuH-6 [1]) read?
A: > 50 µM

Q: For `Cc1ccc(CNC(=O)NS(=O)(=O)c2ccc(C)cc2)cc1`, which IC50 (HuH-6 [1]) is on record?
A: > 50 µM

Q: With `COC(=O)c1ccc(C(=O)NCCCNC(=O)c2ccc(C(=O)OC)cc2)cc1` as the compound, how does the IC50 (HuH-6 [1]) read?
A: 19.8 µM

Q: And the IC50 [2]?
A: > 50 µM

Q: For `COC(=O)c1ccc(NC(=O)CC(=O)Nc2ccc(C(=O)OC)cc2)cc1`, which IC50 (HuH-6 [1]) is on record?
A: > 50 µM

Q: For `Cc1ccc(C(=O)NCCCCNC(=O)c2ccc(C)cc2)cc1`, which IC50 (HuH-6 [1]) is on record?
A: > 50 µM

Q: For `Cc1ccc(C(=O)NCCCCNC(=O)c2ccc(-c3ccccc3)cc2)cc1`, which IC50 (HuH-6 [1]) is on record?
A: > 50 µM

Q: With `Cc1ccc(NC(=O)CCC(=O)Nc2ccc(C)cc2)cc1` as the compound, how does the IC50 (HuH-6 [1]) read?
A: > 50 µM

Q: With `COC(=O)c1ccc(NC(=O)Nc2ccc(C)cc2)cc1` as the compound, how does the IC50 (HuH-6 [1]) read?
A: 38.8 µM

Q: With `COC(=O)c1ccc(-n2cc(CCNC(=O)c3ccc(C)cc3)nn2)cc1` as the compound, how does the IC50 (HuH-6 [1]) read?
A: > 50 µM

Q: For `COC(=O)c1ccc(C(=O)NCCCCNC(=O)c2ccc(-c3ccccc3)cc2)cc1`, which IC50 (HuH-6 [1]) is on record?
A: > 50 µM

Q: For `Cc1ccc(NC(=O)Nc2ccc(C)cc2)cc1`, which IC50 (HuH-6 [1]) is on record?
A: > 50 µM

Q: Which IC50 (HuH-6 [1]) does the source give for `COC(=O)c1ccc(-n2cc(CCCOS(=O)(=O)c3ccc(C)cc3)nn2)cc1` here?
A: > 50 µM

Q: Which IC50 (HuH-6 [1]) does the source give for `O=C(NCCCNC(=O)c1ccc(C(F)(F)F)cc1)c1ccc(-c2ccccc2)cc1` here?
A: > 50 µM

Q: Which IC50 (HuH-6 [1]) does the source give for `Cc1ccc(C(=O)NCCCNC(=O)c2ccc(-c3ccccc3)cc2)cc1` here?
A: 20.3 µM

Q: With `COC(=O)c1ccc(NC(=O)CCCCC(=O)Nc2ccc(C(=O)OC)cc2)cc1` as the compound, how does the IC50 (HuH-6 [1]) read?
A: > 50 µM

Q: With `COC(=O)c1ccc(C(=O)NCCCCNC(=O)c2ccc(C)cc2)cc1` as the compound, how does the IC50 (HuH-6 [1]) read?
A: > 50 µM

Q: For `Cc1ccc(CNC(=O)Nc2ccc(C)cc2)cc1`, which IC50 (HuH-6 [1]) is on record?
A: > 50 µM

Q: With `COC(=O)c1ccc(NC(=O)CCC(=O)Nc2ccc(-c3ccccc3)cc2)cc1` as the compound, how does the IC50 (HuH-6 [1]) read?
A: > 50 µM

Q: Which results are given for `COc1ccc(C(=O)NCCCNC(=O)c2ccc(-c3ccccc3)cc2)cc1`?
A: IC50 (HuH-6 [1]): 2.4 µM; IC50 [2]: 3.3 µM

Q: Which IC50 (HuH-6 [1]) does the source give for `O=C(NCCCCNC(=O)c1ccc(C(F)(F)F)cc1)c1ccc(-c2ccccc2)cc1` here?
A: > 50 µM

Q: With `COC(=O)c1ccc(C(=O)NCCCCNC(=O)c2ccc(C(=O)OC)cc2)cc1` as the compound, how does the IC50 (HuH-6 [1]) read?
A: > 50 µM

Q: With `COC(=O)c1ccc(-n2cc(CCOS(=O)(=O)c3ccc(C)cc3)nn2)cc1` as the compound, how does the IC50 (HuH-6 [1]) read?
A: > 50 µM

Q: For `COC(=O)c1ccc(NC(=O)CCCCC(=O)Nc2ccc(C)cc2)cc1`, which IC50 (HuH-6 [1]) is on record?
A: > 50 µM

Q: With `Cc1ccc(NC(=O)CCCC(=O)Nc2ccc(C)cc2)cc1` as the compound, how does the IC50 (HuH-6 [1]) read?
A: > 50 µM

Q: Which IC50 (HuH-6 [1]) does the source give for `COc1ccc(CNC(=O)Nc2ccc(C)cc2)cc1` here?
A: > 50 µM

Q: Which IC50 (HuH-6 [1]) does the source give for `Cc1ccc(NC(=O)CCCCC(=O)Nc2ccc(C)cc2)cc1` here?
A: > 50 µM

Q: With `Cc1ccc(C(=O)NCCCNC(=O)c2ccc(C)cc2)cc1` as the compound, how does the IC50 (HuH-6 [1]) read?
A: > 50 µM

Q: Which IC50 (HuH-6 [1]) does the source give for `COC(=O)c1ccc(C(=O)NCCCNC(=O)c2ccc(-c3ccccc3)cc2)cc1` here?
A: > 50 µM

Q: For `COC(=O)c1ccc(NC(=O)NS(=O)(=O)c2ccc(C)cc2)cc1`, which IC50 (HuH-6 [1]) is on record?
A: > 50 µM

Q: Which IC50 (HuH-6 [1]) does the source give for `COC(=O)c1ccc(CNC(=O)NS(=O)(=O)c2ccc(C)cc2)cc1` here?
A: > 50 µM

Q: Which IC50 (HuH-6 [1]) does the source give for `COC(=O)c1ccc(-n2cc(CCCCNC(=O)c3ccc(C)cc3)nn2)cc1` here?
A: 19.5 µM

Q: With `COC(=O)c1ccc(C(=O)NCCNC(=O)c2ccc(C)cc2)cc1` as the compound, how does the IC50 (HuH-6 [1]) read?
A: 31 µM

Q: Which IC50 (HuH-6 [1]) does the source give for `COC(=O)c1ccc(NC(=O)CCC(=O)Nc2ccc(C(=O)OC)cc2)cc1` here?
A: 3.3 µM

Q: What about the IC50 [2] of the same compound?
A: > 50 µM

Q: And the IC50 (Huh-7)?
A: > 50 µM

Q: What about the IC50 (Hep 3B2) of the same compound?
A: > 50 µM

Q: And the IC50 (HepG2)?
A: 24 µM

Q: And the Activity [3]?
A: Active

Q: And the Activity (HuH-6 [4])?
A: Active

Q: What about the Activity (HuH-6 [5]) of the same compound?
A: Active

Q: What about the Activity (HuH-6 [6]) of the same compound?
A: inactive

Q: And the Activity (HuH-6 [7])?
A: Active

Q: And the Activity (HuH-6 [8])?
A: Active

Q: With `COC(=O)c1ccc(NC(=O)CCCC(=O)Nc2ccc(C(=O)OC)cc2)cc1` as the compound, how does the IC50 (HuH-6 [1]) read?
A: 14.1 µM

Q: With `Cc1ccc(NC(=O)NS(=O)(=O)c2ccc(C)cc2)cc1` as the compound, how does the IC50 (HuH-6 [1]) read?
A: > 50 µM

Q: Which IC50 (HuH-6 [1]) does the source give for `COC(=O)c1ccc(CNC(=O)Nc2ccc(C)cc2)cc1` here?
A: > 50 µM
